Measured values published in ChEMBL document CHEMBL1133549, “N4-(omega-Aminoalkyl)-1-[(omega-aminoalkyl)amino]-4- acridinecarboxamides: novel, potent, cytotoxic, and DNA-binding agents” (J Med Chem, 2000).
pIC50: −log10 of the molar value.

What was measured:
[1] = test system: A2780; assay: The compound was tested for cytotoxic activity against A2780 cell line(human ovarian carcinoma ); format: functional, cell-based
In short: (§1)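 Human ovarian carcinoma cells (100–5000) were plated and allowed to adhere overnight. Drug was diluted from DMSO stock into aqueous solution at pH 7.0 and applied continuously for 96 h at 37 °C. Growth was read by SRB protein staining. IC50 is 50% growth inhibition versus drug-free controls, from a representative experiment with 4 replicate wells per concentration and 8 control wells.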

[2] = test system: A2780cisR; assay: The compound was tested for cytotoxic activity against A2780cisR cell line(human ovarian carcinoma ); format: functional, cell-based; in short: as §1
[3] = test system: CH1; assay: The compound was tested for cytotoxic activity against CH1 cell line(human ovarian carcinoma ); format: functional, cell-based; in short: as §1
[4] = (§2) The compound was tested for cytotoxic activity against CH1/Cs cell line(human ovarian carcinoma); format: functional, cell-based; in short: as §1
[5] = test system: Nucleic Acid; assay: Binding affinity against CT-DNA from calf thymus DNA; format: nucleic-acid assay; details: Bos taurus
In short: (§3)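 Ethidium displacement measured fluorometrically at 20 °C (excitation 546 nm, emission 595 nm). Buffer was 10 mM Na2HPO4, 10 mM NaH2PO4, 1 mM EDTA, pH 7.0, with 1.26 µM ethidium bromide and 1 µM of CT-DNA, [poly(dA-dT)]2 or [poly(dG-dC)]2. Drug was added serially from a ~5 mM DMSO stock. C50 (50% loss of bound-ethidium fluorescence) is the mean of three determinations. Kapp = 1.26/C50 × 10^7.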

[6] = test system: HT-29; assay: The compound was tested for cytotoxic activity against HT-29 cell line(human colon adeno carcinoma); format: functional, cell-based
In short: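 HT29 colon adenocarcinoma cells at 2.5×10^4 cells/mL received drug under protracted exposure for 144 h. Assays were run in triplicate.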

[7] = test system: Nucleic Acid; assay: Tested for binding affinity against AT from [poly(dA-dT)]2.; format: nucleic-acid assay; in short: as §3
[8] = test system: Nucleic Acid; assay: Binding affinity against GC from [poly(dG-dC)]2.; format: nucleic-acid assay; in short: as §3
[9] = test system: SK-OV-3; assay: The compound was tested for cytotoxic activity against SKOV-3 cell line(human ovarian carcinoma ); format: functional, cell-based; in short: as §1
[10] = test system: A2780; assay: The compound was tested for cytotoxic activity against A2780/Cs cell line(human ovarian carcinoma; format: functional, cell-based; in short: as §1
[11] = test system: CH1; assay: as §2; format: functional, cell-based; in short: as §1
[12] = test system: A2780cisR; assay: The compound was tested for cytotoxic activity against A2780cisR cell line(human ovarian carcinoma); format: functional, cell-based; in short: as §1
[13] = test system: A2780cisR; assay: The compound was tested for cytotoxic activity against A2780cisR cell line(human ovarian carcinoma; format: functional, cell-based; in short: as §1

| K app [5] [M⁻¹] | K app [7] [M⁻¹] | K app [8] [M⁻¹] | Compound | pIC50 [1] | pIC50 [2] | pIC50 [3] | pIC50 [4] | pIC50 [6] | pIC50 [9] | pIC50 [10] | pIC50 ([2]; Homo sapiens, A2780cisR) | pIC50 [11] | pIC50 ([2]; a2780cisr) | pIC50 [12] | pIC50 [13] |
| --- | --- | --- | --- | --- | --- | --- | --- | --- | --- | --- | --- | --- | --- | --- | --- |
| 8.5e+07 | 2.2e+07 | 5.6e+07 | NCCNC(=O)c1ccc(NCCN)c2cc3ccccc3nc12 | 4.92 | 5.50 | 5.92 | 5.81 | 5.16 | 4.92 | – | – | – | – | – | – |
| 1.5e+09 | 2.8e+07 | 2.3e+08 | CN(C)CCNC(=O)c1ccc(NCCN(C)C)c2cc3ccccc3nc12 | 8.37 | – | 8.15 | 8.30 | 8.15 | 6.96 | 8.15 | – | – | – | – | – |
| – | – | – | COc1cccc2c1C(=O)c1c(O)c3c(c(O)c1C2=O)C[C@@](O)(C(=O)CO)C[C@@H]3O[C@H]1C[C@H](N)[C@H](O)[C@H](C)O1 [DOXORUBICIN] | – | – | – | – | – | – | – | 7.77 | 6.35 | – | – | – |
| 3.4e+07 | 2.7e+07 | 6.3e+07 | O=C(NCCN1CCCCC1)c1ccc(NCCN2CCCCC2)c2cc3ccccc3nc12 | 7.00 | 6.92 | 6.87 | 6.96 | 6.36 | 6.85 | – | – | – | – | – | – |
| – | – | – | CISPLATIN | – | – | – | – | – | – | – | – | – | 5.47 | – | – |
| 2.9e+08 | 3.1e+07 | 1e+08 | CN(C)CCNC(=O)c1ccc(NCCN(C)C)c2cc3cc(O)ccc3nc12 | 6.96 | 6.72 | 6.82 | 6.70 | 6.07 | 6.05 | – | – | – | – | – | – |
| 9.9e+07 | 4.5e+07 | 3e+08 | CN(C)CCNC(=O)c1ccc(NCCNCCO)c2cc3ccccc3nc12 | 7.07 | 7.04 | 7.28 | 7.34 | 7.00 | 6.62 | – | – | – | – | – | – |
| – | – | – | CN(C)CCNC(=O)c1ccc(NCCN(C)C)c2cc3cc(N)ccc3nc12 [listing 1 of 3 here] | 6.49 | – | 7.05 | – | 6.15 | 6.81 | – | 6.44 | 7.00 | – | – | – |
| 1.4e+09 | 2.8e+08 | 4.1e+08 | CN(C)CCNC(=O)c1ccc(NCCN(C)C)c2cc3cc(N)ccc3nc12 [listing 2 of 3 here] | – | – | – | – | – | – | – | – | – | – | – | – |
| 1.9e+07 | 1.4e+07 | 5.9e+07 | COc1ccc2nc3c(C(=O)NCCN(C)C)ccc(NCCN(C)C)c3cc2c1 | 7.02 | – | 7.30 | 7.36 | 6.25 | 7.22 | – | – | – | – | 6.90 | – |
| 1.1e+06 | 1.4e+06 | 1e+06 | CN(C)CCNC(=O)c1cccc2cc3ccccc3nc12 | 6.29 | 6.24 | 6.32 | 6.28 | 6.00 | 6.01 | – | – | – | – | – | – |
| – | – | – | CN(C)CCNC(=O)c1ccc(Cl)c2cc3ccccc3nc12 | 5.69 | 5.69 | 5.76 | 5.72 | 6.10 | 5.48 | – | – | – | – | – | – |
| 4.4e+06 | 5e+06 | 3e+06 | O=C(NCCN1CCOCC1)c1ccc(NCCN2CCOCC2)c2cc3ccccc3nc12 | 5.64 | 5.60 | 5.73 | 5.67 | 5.57 | 5.49 | – | – | – | – | – | – |
| – | – | – | CN(C)CCNC(=O)c1ccc(NCCN(C)C)c2cc3cc(N)ccc3nc12 [listing 3 of 3 here] | 6.49 | 6.44 | 7.05 | – | 6.15 | 6.81 | – | – | 7.00 | – | – | – |
| – | – | – | CN(C)CCCNC(=O)c1ccc(NCCCN(C)C)c2cc3ccccc3nc12 [listing 1 of 2 here] | 5.71 | – | 6.07 | – | 6.15 | 6.18 | – | 5.90 | 6.28 | – | – | – |
| 3.7e+07 | – | – | CN(C)CCNC(=O)c1ccc(NCCN(C)C)c2c(=O)c3ccccc3[nH]c12 | 7.82 | – | 7.70 | – | 7.03 | 6.40 | – | – | – | – | – | – |
| – | – | – | CN(C)CCCNC(=O)c1ccc(NCCCN(C)C)c2cc3ccccc3nc12 [listing 2 of 2 here] | 5.71 | – | 6.07 | 6.28 | 6.15 | 6.18 | 5.90 | – | – | – | – | – |
| 1.5e+08 | 1.7e+07 | 9.1e+07 | CCN(CC)CCNC(=O)c1ccc(NCCN(CC)CC)c2cc3ccccc3nc12 | 6.38 | – | 6.73 | 6.43 | 6.24 | 6.30 | – | – | – | – | – | 6.32 |
